Measurements of several laboratories.
Each line is one published result; the experiments were not run side by side.
Target: Dual specificity mitogen-activated protein kinase kinase 6 (MAP2K6, Homo sapiens, UniProt P52564)
Sequence (P52564 1-334, as in one of the studies): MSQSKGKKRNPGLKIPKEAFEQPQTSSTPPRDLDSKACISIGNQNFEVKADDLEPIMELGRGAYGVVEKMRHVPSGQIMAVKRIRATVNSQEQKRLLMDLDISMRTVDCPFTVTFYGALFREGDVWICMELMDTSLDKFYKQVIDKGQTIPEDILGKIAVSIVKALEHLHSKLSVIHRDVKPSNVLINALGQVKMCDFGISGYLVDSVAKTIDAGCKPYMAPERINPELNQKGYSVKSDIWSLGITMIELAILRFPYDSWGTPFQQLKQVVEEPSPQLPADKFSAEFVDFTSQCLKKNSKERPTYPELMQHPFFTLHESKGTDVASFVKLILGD

Compound	observed	technique	concentration	remaining binding [%]
Cn1nc(C(=O)NCc2ccc(C(=O)O)cc2)cc1-c1ccc2[nH]ccc2c1	cell-free assay	competition with immobilised ligand	0.1 µM	100
O=C(NCC1CCOCC1)c1n[nH]cc1NC(=O)c1c(F)cccc1F	binding	competition with immobilised ligand	1 µM	95
CN(C)c1nccc(-c2cnn3ncccc23)n1	binding	–	1 µM	58
CNC(=O)[C@@H]1CC[C@@H](n2c(-c3ccc4cnccc4c3)nc3ccc(C(=O)NCc4cccc(C(N)=O)c4)cc32)C1	binding	competition with immobilised ligand	1 µM	100
COc1ncc2cc3ccccc3nc2c1C#N	cell-free assay	competition with immobilised ligand	5 µM	100
c1cnn2ncc(-c3ccnc(N4CCC45COC5)n3)c2c1	binding	–	1 µM	100
COc1cnc(Nc2cccc(S(N)(=O)=O)c2)nc1N1CCN(c2ccccc2)C(=O)C1	binding	competition with immobilised ligand	1 µM	100
COc1ccnn2ncc(-c3ccnc(N(C)C)n3)c12	binding	–	1 µM	100
Cc1c(C(=O)O)cc(-c2ccc(C3CCNCC3)cc2)c2ccc(-c3ccc(C(F)(F)F)cc3)cc12	binding	competition with immobilised ligand	1 µM	100
O=C(c1ccc(Nc2ncc(Cl)c(-c3cc4ccccc4s3)n2)cc1)N1CCC(N2CCCC2)CC1	binding	competition with immobilised ligand	1 µM	37
Cn1nc(C(F)(F)F)cc1-c1cnc(N2CCc3cc(S(=O)(=O)Nc4c(F)cc(Cl)cc4F)cc(N4CCCC4=O)c32)nc1	cell-free assay	competition with immobilised ligand	1 µM	100
CN(CCCC(F)(F)F)c1nccc(-c2cnn3ncccc23)n1	binding	–	1 µM	100
c1cncc(-c2cccc(Nc3nccc(NC4CCCCC4)n3)c2)c1	binding	competition with immobilised ligand	10 µM	79
Nc1ncc2c(n1)-c1c([nH]c3ccc(C#CC4CC4)cc13)CCCC2	binding	competition with immobilised ligand	1 µM	100
Nc1cnc(N2CCc3cc(S(=O)(=O)Nc4c(F)cc(Cl)cc4F)cc(N4CCCC4=O)c32)nc1	cell-free assay	competition with immobilised ligand	1 µM	71
O=C(NCCCN1CCOCC1)c1ccc(Nc2ncc(Cl)c(-c3ccc(Cl)s3)n2)cc1	binding	competition with immobilised ligand	1 µM	87
CO[C@@H](C)c1c(Nc2ccc([C@@H](N(C)C(=O)C3CCS(=O)(=O)CC3)C(F)(F)F)cc2)cnc2cc(Cl)nn12	cell-free assay	competition with immobilised ligand	1 µM	92
N[C@@H]1CCN(c2nccc(-c3cnn4ncccc34)n2)C1	binding	–	1 µM	100
Cc1cnc(Nc2ccc(C(=O)N3CCC(N4CCCC4)CC3)cc2)nc1-c1cc2ccccc2s1	binding	competition with immobilised ligand	1 µM	30
C[C@H]1CCN(c2nccc(-c3cnn4ncccc34)n2)C1	binding	–	1 µM	100
CC(=O)C1=C(C)N(c2cccc(C(F)(F)F)c2)C(=O)N[C@@H]1c1ccc(C#N)nc1	cell-free assay	competition with immobilised ligand	1 µM	94.6
CN(C)c1nccc(-c2cnc3ncccn23)n1	binding	–	1 µM	99
CCC(=O)N[C@@H]1CC[C@H](C(=O)N(C)c2ccc(-c3nc4ccccc4o3)cc2)C1	cell-free assay	competition with immobilised ligand	1 µM	100
